According to ChEMBL document CHEMBL4842366, “Design, synthesis and structure-activity relationship studies of 4-indole-2-arylaminopyrimidine derivatives as anti-inflammatory agents for acute lung injury” (Eur J Med Chem, 2021):
pIC50: −log10 of the molar value. The source made the active and inactive calls. The rule behind the calls is not given here.

What was measured:
[1] = Antiinflammatory activity in human HBE cells assessed as inhibition of LPS-induced IL-6 production at 5 uM pretreated with compound for 30 mins followed by LPS stimulation and measured after 24 hrs by ELISA relative to control; assay type: functional; conditions: 24.5 h, time 1470 min
Outline: (§1)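 HBE cells were grown in RPMI-1640 with 10% FBS at 37 °C and 5% CO2. Cells were pretreated for 30 min with compound or indomethacin at 5 μM, then stimulated with LPS (100 μg/mL) for 24 h. IL-6 or IL-8 in the medium was measured by ELISA and normalized to total cell protein determined by BCA assay.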

[2] = Antiinflammatory activity in human HBE cells assessed as inhibition of LPS-induced IL-8 production at 5 uM pretreated with compound for 30 mins followed by LPS stimulation and measured after 24 hrs by ELISA relative to control; assay type: functional; conditions: 24.5 h, time 1470 min; outline: as §1
[3] = Cytotoxicity against human HBE cells assessed as cell survival rate at 10 uM by MTT assay relative to control; assay type: cell-based; conditions: read-out: Survival
Outline: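 HBE cells in RPMI-1640 with 10% FBS at 37 °C, 5% CO2, seeded at 1 × 10^4 cells per well. Compounds tested at 10 μM. After treatment, MTT (5 mg/mL) for 4 h at 37 °C in the dark, formazan dissolved in DMSO, absorbance read at 490 nm. Data as mean ± SEM.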

HBE [4] = assay: Antiinflammatory activity in human HBE cells assessed as inhibition of LPS-induced IL-6 production at 5 uM pretreated with compound for 30 mins followed by LPS stimulation and measured after 24 hrs by ELISA; assay type: functional, cell-based; conditions: time 1470.0 min; outline: as §1
HBE [5] = assay: Antiinflammatory activity in human HBE cells assessed as inhibition of LPS-induced IL-8 production at 5 uM pretreated with compound for 30 mins followed by LPS stimulation and measured after 24 hrs by ELISA; assay type: functional, cell-based; conditions: time 1470.0 min; outline: as §1
[6] = Cytotoxicity against human HBE cells assessed as reduction in cell survival at 10 uM by MTT assay; assay type: cell-based
Outline: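 HBE cells were seeded at 1 × 10^4 per well in RPMI-1640 with 10% FBS and exposed to compound at 10 μM. Viability was then read by MTT: MTT solution (5 mg/mL) for 4 h at 37 °C in the dark, formazan dissolved in DMSO, and absorbance read at 490 nm.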

[7] = biological target: T1, Epidermal growth factor receptor (Homo sapiens, UniProt P00533); assay: Inhibition of EGFR phosphorylation in human HBE cells incubated for 24 hrs by western blot analysis; assay type: cell-based
T1 sequence (P00533 whole entry): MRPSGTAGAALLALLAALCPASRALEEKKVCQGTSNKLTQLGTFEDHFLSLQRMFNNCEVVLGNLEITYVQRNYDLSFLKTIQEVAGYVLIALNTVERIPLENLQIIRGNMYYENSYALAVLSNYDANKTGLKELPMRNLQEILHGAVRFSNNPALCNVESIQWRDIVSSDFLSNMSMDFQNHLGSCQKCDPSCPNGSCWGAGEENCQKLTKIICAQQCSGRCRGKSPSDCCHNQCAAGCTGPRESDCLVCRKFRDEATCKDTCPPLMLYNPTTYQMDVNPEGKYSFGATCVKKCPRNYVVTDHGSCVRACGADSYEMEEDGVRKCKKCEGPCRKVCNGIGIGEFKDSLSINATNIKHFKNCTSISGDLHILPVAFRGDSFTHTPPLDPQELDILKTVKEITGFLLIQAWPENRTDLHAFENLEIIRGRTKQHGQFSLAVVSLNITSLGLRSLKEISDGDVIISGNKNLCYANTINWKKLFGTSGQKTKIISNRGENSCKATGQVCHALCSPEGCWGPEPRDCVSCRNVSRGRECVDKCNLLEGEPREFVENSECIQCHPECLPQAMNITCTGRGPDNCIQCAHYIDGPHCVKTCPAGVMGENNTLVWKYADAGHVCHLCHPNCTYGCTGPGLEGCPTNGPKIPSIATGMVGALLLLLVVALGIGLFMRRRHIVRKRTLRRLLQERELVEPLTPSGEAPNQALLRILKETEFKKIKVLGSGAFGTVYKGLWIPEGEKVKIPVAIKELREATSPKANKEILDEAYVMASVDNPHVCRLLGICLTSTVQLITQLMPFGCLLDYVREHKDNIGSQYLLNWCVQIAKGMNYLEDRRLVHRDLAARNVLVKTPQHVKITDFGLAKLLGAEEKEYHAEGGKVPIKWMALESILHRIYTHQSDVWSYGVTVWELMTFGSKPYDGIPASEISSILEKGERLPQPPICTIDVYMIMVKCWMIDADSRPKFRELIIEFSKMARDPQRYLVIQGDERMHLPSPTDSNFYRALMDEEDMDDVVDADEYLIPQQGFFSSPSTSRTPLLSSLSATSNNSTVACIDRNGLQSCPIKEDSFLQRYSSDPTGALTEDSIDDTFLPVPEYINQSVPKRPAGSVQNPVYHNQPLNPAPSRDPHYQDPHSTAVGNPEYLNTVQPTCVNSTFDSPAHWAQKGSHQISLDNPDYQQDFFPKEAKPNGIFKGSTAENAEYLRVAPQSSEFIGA
Outline: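 HBE cells were treated with drug for 24 h, washed with cold PBS and lysed on ice for 30 min in buffer with protease and phosphatase inhibitors, then centrifuged at 12000 r/min, 4 °C, for 30 min. Protein was quantified by BCA and separated by SDS-PAGE. Blots were probed overnight at 4 °C with p-EGFR/EGFR antibodies, then secondary antibody (1:2000, 2 h), and detected by chemiluminescence.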

Mus musculus [8] = assay: Antiinflammatory activity against LPS-induced acute lung injury C57BL/6 mouse model assessed as reduction in inflammatory cell infiltration in lungs at 20 mg/kg, ip administered for 3 days and on day 4 treated 1 hr before LPS stimulation and measured after 18 hrs by H and E staining based microscopic analysis; assay type: functional, organism-based; conditions: time 4.0 day
Outline: (§2)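 Male C57BL/6 mice (20–25 g, SPF) in groups of n = 6 were given 0.9% saline or compound i.p. for 3 days. On day 4, LPS (5 mg/kg) was instilled intratracheally 1 h after dosing, and mice were killed 18 h later. Lungs were fixed in 4% paraformaldehyde, paraffin-embedded, cut at 5 μm, H&E-stained and photographed for pathology.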

Mus musculus [9] = assay: Antiinflammatory activity against LPS-induced acute lung injury C57BL/6 mouse model assessed as reduction in edema of lung tissue at 20 mg/kg, ip administered for 3 days and on day 4 treated 1 hr before LPS stimulation and measured after 18 hrs by H and E staining based microscopic analysis; assay type: functional, organism-based; conditions: time 4.0 day; outline: as §2
Mus musculus [10] = assay: Antiinflammatory activity against LPS-induced acute lung injury C57BL/6 mouse model assessed as improved alveolar structure in lungs at 20 mg/kg, ip administered for 3 days and on day 4 treated 1 hr before LPS stimulation and measured after 18 hrs by H and E staining based microscopic analysis; assay type: functional, organism-based; conditions: time 4.0 day; outline: as §2
Mus musculus [11] = assay: Antiinflammatory activity against LPS-induced acute lung injury C57BL/6 mouse model assessed as reduction in lung edema by measuring reduction in lung wet/dry ratio at 10 to 20 mg/kg, ip administered for 3 days and on day 4 treated 1 hr before LPS stimulation and measured after 18 hrs; assay type: functional, organism-based; conditions: dose 10-20 mg/kg, time 4.0 day
Outline: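 Mice (male C57BL/6, n = 6/group) received i.p. saline or compound for 3 days, then intratracheal LPS 5 mg/kg 1 h after the day-4 dose, and were killed 18 h later. Lungs were weighed wet, dried at 60 °C for 48 h to constant weight, and the wet/dry ratio was calculated. Data are mean ± SEM; t-test.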

Mus musculus [12] = assay: Antiinflammatory activity against LPS-induced acute lung injury C57BL/6 mouse model assessed as reduction in total cell count in BALF at 10 to 20 mg/kg, ip administered for 3 days and on day 4 treated 1 hr before LPS stimulation and measured after 18 hrs; assay type: functional, organism-based; conditions: dose 10-20 mg/kg, time 4.0 day
Outline: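 BALF was collected 18 h after intratracheal LPS (5 mg/kg) in male C57BL/6 mice (n = 6/group) given i.p. saline or compound for 3 days, with LPS 1 h after the day-4 dose. Lavage was done with 3 × 1 mL cold PBS and centrifuged at 800 g, 4 °C, for 10 min. The pellet was washed and resuspended in 10 mL PBS, and total cells were counted.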

Mus musculus [13] = assay: Antiinflammatory activity against LPS-induced acute lung injury C57BL/6 mouse model assessed as reduction in protein content in BALF at 10 to 20 mg/kg, ip administered for 3 days and on day 4 treated 1 hr before LPS stimulation and measured after 18 hrs by BCA assay; assay type: functional, organism-based; conditions: dose 10-20 mg/kg, time 4.0 day
Outline: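 In male C57BL/6 mice (n = 6/group; i.p. dosing for 3 days; intratracheal LPS 5 mg/kg 1 h after the day-4 dose; killed at 18 h), lungs were lavaged three times with 1 mL cold PBS. BALF was spun at 800 g, 4 °C, for 10 min, and supernatant protein was measured by BCA assay.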

Mus musculus [14] = assay: Antiinflammatory activity against LPS-induced acute lung injury C57BL/6 mouse model assessed as reduction in IL-1beta mRNA expression in lungs at 20 mg/kg, ip administered for 3 days and on day 4 treated 1 hr before LPS stimulation and measured after 18 hrs by SYBR green dye based RT-qPCR analysis; assay type: functional, organism-based; conditions: time 4.0 day
Outline: (§3)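 Same LPS lung-injury protocol: n = 6 male C57BL/6 mice per group, 3 days of i.p. saline or compound, then intratracheal LPS (5 mg/kg) 1 h after the day-4 dose, and sacrifice at 18 h. Lung RNA was extracted with TRIZOL for real-time quantitative PCR, with mouse GAPDH primers alongside the target primers. Data are mean ± SEM; Student's t-test.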

Mus musculus [15] = assay: Antiinflammatory activity against LPS-induced acute lung injury C57BL/6 mouse model assessed as reduction in IL-6 mRNA expression in lungs at 20 mg/kg, ip administered for 3 days and on day 4 treated 1 hr before LPS stimulation and measured after 18 hrs by SYBR green dye based RT-qPCR analysis; assay type: functional, organism-based; conditions: time 4.0 day; outline: as §3
Mus musculus [16] = assay: Antiinflammatory activity against LPS-induced acute lung injury C57BL/6 mouse model assessed as reduction in TNF-alpha mRNA expression in lungs at 20 mg/kg, ip administered for 3 days and on day 4 treated 1 hr before LPS stimulation and measured after 18 hrs by SYBR green dye based RT-qPCR analysis; assay type: functional, organism-based; conditions: time 4.0 day; outline: as §3
Mus musculus [17] = assay: Antiinflammatory activity against LPS-induced acute lung injury C57BL/6 mouse model assessed as reduction in iNOS mRNA expression in lungs at 10 to 20 mg/kg, ip administered for 3 days and on day 4 treated 1 hr before LPS stimulation and measured after 18 hrs by SYBR green dye based RT-qPCR analysis; assay type: functional, organism-based; conditions: dose 10-20 mg/kg, time 4.0 day; outline: as §3
Mus musculus [18] = assay: In vivo inhibition of MAPK phosphorylation in LPS-induced acute lung injury C57BL/6 mouse model assessed as inhibition of p38 phosphorylation in lungs at 20 mg/kg, ip administered for 3 days and on day 4 treated 1 hr before LPS stimulation and measured after 18 hrs by western blot analysis; assay type: functional, organism-based; conditions: time 4.0 day
Mus musculus [19] = assay: In vivo inhibition of MAPK phosphorylation in LPS-induced acute lung injury C57BL/6 mouse model assessed as inhibition of ERK phosphorylation in lungs at 20 mg/kg, ip administered for 3 days and on day 4 treated 1 hr before LPS stimulation and measured after 18 hrs by western blot analysis; assay type: functional, organism-based; conditions: time 4.0 day
Peritoneal macrophage = assay: Inhibition of LPS-induced NO production in mouse peritoneal macrophages measured after 24 hrs by Griess assay; assay type: functional, cell-based
[20] = biological target: T1, Epidermal growth factor receptor; assay: Inhibition of human EGFR using poly(Glu:Tyr)(4:1) as substrate in presence of [gamma33P]ATP by radiometric HotSpot assay

Compound | inhibition at 5 µM [2] [%] | Activity (HBE [4]) | Activity (HBE [5]) | Activity [6] | other results
COc1cc(N2CCN(C)CC2)c(N)cc1Nc1nccc(-c2cn(C)c3ccccc23)n1 | 65 |  |  |  | inhibition at 5 µM [1]: 62%; viability at 10 µM [3]: < 70%
CCN(CC)c1cc(OC)c(Nc2nccc(-c3cn(C)c4ccccc34)n2)cc1N.Cl |  | Active | Active | Non-Toxic | 
CCCCN(CCCC)c1cc(OC)c(Nc2nccc(-c3cn(C)c4ccccc34)n2)cc1N.Cl |  | Active | Active | Non-Toxic | 
COc1cc(N2CCCCC2)c(N)cc1Nc1nccc(-c2cn(C)c3ccccc23)n1.Cl |  | Active | Active | Non-Toxic | 
COc1cc(N(C)CCN(C)C)c(NC(=O)CCCN=[N+]=[N-])cc1Nc1nccc(-c2cn(C)c3ccccc23)n1 | 88 | Active |  | Non-Toxic | 
COc1cc(N2CCCC2)c(N)cc1Nc1nccc(-c2cn(C)c3ccccc23)n1.Cl | 65 |  |  | Non-Toxic | inhibition at 5 µM [1]: 62%; inhibition [7]: Active
COc1cc(F)c(N)cc1Nc1nccc(-c2cn(C)c3ccccc23)n1 | 49 |  |  | Non-Toxic | inhibition at 5 µM [1]: 63%; inhibition [7]: Active
COc1cc(N2CCOCC2)c(N)cc1Nc1nccc(-c2cn(C)c3ccccc23)n1.Cl |  | Active | Active | Non-Toxic | 
COc1ccc2c(c1)c(CC(=O)O)c(C)n2C(=O)c1ccc(Cl)cc1 [INDOMETHACIN] |  | Active | Active | Non-Toxic | 
COc1cc(N(C)CCN(C)C)c(N)cc1Nc1nccc(-c2cn(C)c3ccccc23)n1.Cl | 72 |  |  | Non-Toxic | inhibition at 5 µM [1]: 62%; Activity (Mus musculus [8]): Active; Activity (Mus musculus [9]): Active; Activity (Mus musculus [10]): Active; Activity (Mus musculus [11]): Active; Activity (Mus musculus [12]): Active; Activity (Mus musculus [13]): Active; Activity (Mus musculus [14]): Active; Activity (Mus musculus [15]): Active; Activity (Mus musculus [16]): Active; Activity (Mus musculus [17]): Active; inhibition (Mus musculus [18]): Active; inhibition (Mus musculus [19]): Active; inhibition [7]: Active
COc1cc(N(C)CCN(C)C)c([N+](=O)[O-])cc1Nc1nccc(-c2cn(C)c3ccccc23)n1 |  | Active | Active |  | viability at 10 µM [3]: < 70%
COc1cc(N(C)CCN(C)C)c(NC(=O)CN=[N+]=[N-])cc1Nc1nccc(-c2cn(C)c3ccccc23)n1 |  | Active | Active | Non-Toxic | 
COc1cc(N2CCCCCC2)c(N)cc1Nc1nccc(-c2cn(C)c3ccccc23)n1.Cl |  | Active | Active | Non-Toxic | 
O=C(Nc1cncnc1Oc1cccc(C(F)(F)F)c1)c1ccc(F)cc1 |  |  |  |  | pIC50 (Peritoneal macrophage): 4.68; pIC50 [20]: 5.53
